For the first assay, the system named is Trypanosoma cruzi. As to the kind of experiment: Inhibition of Trypanosoma cruzi recombinant Trans-sialidase at 0.4 mM.
Conditions: not given
The procedure, abridged:
(§1)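 Recombinant His-tagged TcTS was expressed in E. coli with IPTG induction at 18 °C, then purified by metal-affinity and anion-exchange chromatography. Enzyme (0.33 mg/mL stock) and inhibitor were preincubated 10 min at 25 °C in 20 mM Tris-HCl pH 7.5. The reaction was started with MuNANA (1 mM stock) and methylumbelliferone release read continuously for 10 min at 25 °C (ex 322/em 448 nm). Percentage activity is the mean of ≥3 independent runs. I50 was fitted as V=100%/{1+([I]/I50)^s}.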
The term inhibition denotes the drop in the measured response relative to a control, in per cent. In the case of `NC(N)=Nc1cc(C(=O)O)ccc1SCc1ccccc1`, the inhibition is 43%.

The subject of a further assay is Trypanosoma cruzi. As to the kind of experiment: Inhibition of Trypanosoma cruzi recombinant Trans-sialidase at 0.5 mM.
Conditions: not given
The essentials: as §1
As to `NC(N)=Nc1cc(C(=O)O)ccc1NC(=O)Cc1ccccc1`, the inhibition amounted to 54%.

Molecular target in another assay: not listed separately
As to the kind of experiment: Inhibition of Trypanosoma cruzi recombinant Trans-sialidase. Conditions: read-out: I50. The essentials:
as §1
Take `CNC(=O)c1ccc(C(=O)O)cc1NC(=N)N`: the IC50 was 760 µM. The same measure, in the same setting: under `Nc1cc(C(=O)O)ccc1SCc1ccccc1` stands 700 µM. The same measure, in the same setting: under `CC(=O)Nc1ccc(C(=O)O)cc1CO` stands 540 µM; under `Nc1cc(C(=O)O)ccc1NCc1cccnc1`, 740 µM; under `CC(=O)Nc1cc(C(=O)O)ccc1N1CCOCC1`, 580 µM. As to `Nc1cc(C(=O)O)ccc1NC(=O)Cc1ccccc1`, the IC50 was determined as 1200 µM. For `CC(=S)Nc1ccc(C(=O)O)nc1`, the IC50 is 540 µM. Take `CC(=O)Nc1ccc(C(=O)O)nc1N`: the IC50 is 440 µM. Consider `NCC(=O)Nc1cc(C(=O)O)ccc1SCc1ccccc1`, for which the IC50 stood at 1000 µM.

A further assay deals with Trypanosoma cruzi. Conditions: at 1 mM.
`CC(=O)Nc1ccc(C(=O)O)cc1/C=N/O`: the inhibition came to 24%. For `CC(=O)Nc1ccc(C(=O)O)cc1CC(O)CO` (stereo in doubt; 31), the inhibition came to 17%.

In the case of `C[S+]([O-])Nc1ccc(C(=O)O)cc1N=C(N)N` (stereo unspecified), the inhibition turned out to be 29%. As to `CS(=O)(=O)Nc1c(CO)cc(C(=O)O)cc1N=C(N)N`, the inhibition amounted to 11%. `CS(=O)(=O)Nc1ccc(C(=O)O)nc1`: the inhibition is 25%. The same measure, in the same setting: the value for `CC(=O)Nc1ccc(C(=O)O)cc1CCN` was 25%. In the case of `NC(N)=Nc1cc(C(=O)O)ccc1NCc1ccccc1`, the inhibition is 9%. On the same count and under the same terms, under `CC(=O)Nc1ccc(C(=O)O)cc1CCO` stands 16%; under `CC(=O)Nc1cnc(C(=O)O)cc1N`, 14%. Regarding `CC(=O)Nc1c(CCO)cc(C(=O)O)cc1N=C(N)N`, the inhibition came to 0%. Regarding `CC(=O)Nc1ccc(C(=O)O)cc1`, the inhibition was determined as 0%. Turning to `CS(=O)(=O)Nc1ccc(C(=O)O)cc1C(O)CN` (stereo unspecified), the inhibition was 17%.

For `O=C(CN1CCOCC1)Nc1ccc(C(=O)O)cc1`, the inhibition worked out at 0%. For the molecule `N=C(N)Nc1cc(/C=N/O)cc(C(=O)O)c1`, the inhibition was 35%. As to `CC(=O)Nc1ccc(C(=O)O)cc1CC(O)CO` (stereo in doubt; 32), the inhibition was 0%. The same measure, in the same setting: under `CC(=O)Nc1ccc(C(=O)O)nc1` stands 22%; under `CC(=O)Nc1ccc(C(=O)O)cc1CC(N)=O`, 0%; under `CS(=O)(=O)Nc1c(/C=N/O)cc(C(=O)O)cc1N=C(N)N`, 46%. Still for that read-out and setting: under `NC(N)=Nc1cc(C(=O)O)cc(CCO)c1N` stands 0%.

In a further assay the test system is Trypanosoma cruzi. As to the kind of experiment: Apparent activation of Trypanosoma cruzi recombinant Trans-sialidase. Conditions: concentration not given here. The procedure, abridged:
as §1
For `N=C(N)Nc1cc(CCN)cc(C(=O)O)c1`, the inhibition is -19%.
